Test [1] deals with Sodium-dependent dopamine transporter (Rattus norvegicus, UniProt P23977). The experiment in a line: Displacement of [3H]WIN35428 from DAT in Sprague-Dawley rat striatal membranes incubated for 120 mins by microbeta scintillation counting method. In kind it is cell membranes, Striatum, Membrane.
Test [2] is described as follows: Selectivity ratio of Ki for sigma 1 receptor in guinea pig brain cortex membranes to Ki for DAT in Sprague-Dawley rat striatum membranes. In kind it is cell membranes.
The target in test [3] is Sigma non-opioid intracellular receptor 1 (Cavia porcellus, UniProt Q60492). Briefly: Displacement of [3H](+)-pentazocine from sigma 1 receptor in guinea pig brain cortex membranes after 120 mins by scintillation counting analysis. In kind it is cell membranes, Membrane. The essentials: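 Male guinea pig cortex membranes in 10 mM Tris-HCl/0.32 M sucrose pH 7.4, 5.0 mg/well original wet weight; [3H](+)-pentazocine 3 nM final; inhibitor serial dilutions in 30% DMSO vehicle, triplicate; 120 min at RT; nonspecific with 10 μM PRE084 or (+)-pentazocine.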
Sigma non-opioid intracellular receptor 1, sequence (Q60492 whole entry): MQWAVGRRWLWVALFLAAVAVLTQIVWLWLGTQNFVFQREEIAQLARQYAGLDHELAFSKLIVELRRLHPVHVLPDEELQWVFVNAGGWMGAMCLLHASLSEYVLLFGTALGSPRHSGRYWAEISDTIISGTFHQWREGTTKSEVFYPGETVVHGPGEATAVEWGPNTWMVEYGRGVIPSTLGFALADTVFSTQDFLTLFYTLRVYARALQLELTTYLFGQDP

Test [4] deals with Sodium-dependent serotonin transporter (Rattus norvegicus, UniProt P31652). Briefly: Displacement of [3H]citalopram from SERT in Sprague-Dawley rat midbrain membranes incubated for 60 mins by microbeta scintillation counting method. In kind it is cell membranes, Membrane.
Sodium-dependent serotonin transporter, sequence (P31652 whole entry): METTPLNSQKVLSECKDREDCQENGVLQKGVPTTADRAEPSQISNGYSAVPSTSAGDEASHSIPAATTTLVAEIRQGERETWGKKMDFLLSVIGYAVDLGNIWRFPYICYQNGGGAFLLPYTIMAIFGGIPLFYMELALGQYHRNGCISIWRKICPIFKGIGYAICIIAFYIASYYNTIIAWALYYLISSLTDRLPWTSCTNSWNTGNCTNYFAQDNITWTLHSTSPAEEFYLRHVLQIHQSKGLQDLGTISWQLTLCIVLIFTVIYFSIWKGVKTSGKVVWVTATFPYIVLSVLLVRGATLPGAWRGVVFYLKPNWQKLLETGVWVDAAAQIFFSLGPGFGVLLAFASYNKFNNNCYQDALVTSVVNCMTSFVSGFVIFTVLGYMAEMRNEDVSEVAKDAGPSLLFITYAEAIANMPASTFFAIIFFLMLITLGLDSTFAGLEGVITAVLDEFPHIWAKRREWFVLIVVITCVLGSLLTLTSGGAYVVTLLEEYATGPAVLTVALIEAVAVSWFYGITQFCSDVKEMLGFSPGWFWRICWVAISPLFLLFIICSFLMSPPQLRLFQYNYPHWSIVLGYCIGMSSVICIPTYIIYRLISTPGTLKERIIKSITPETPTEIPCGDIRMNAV
The species entered for test [5] is Rattus norvegicus. Briefly: Selectivity ratio of Ki for SERT in Sprague-Dawley rat midbrain membranes to Ki for DAT in Sprague-Dawley rat striatum membranes.
Test [6] concerns the target D(2) dopamine receptor (Homo sapiens, UniProt P14416). The experiment in a line: Displacement of [3H]-N-methylspiperone from human D2L receptor expressed in HEK293 cell membranes measured after 60 mins by microbeta scintillation counting method. Also on record: species or system Membrane. The essentials: (§1)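 Membranes from HEK293 cells stably expressing human D2LR, D3R or D4.4R; 20 μg/well protein (D2LR, D3R) or 30 μg/well (D4.4R); [3H]-N-methylspiperone 0.4 nM final; half-log dilutions in 30% DMSO, triplicate; 60 min RT; nonspecific 10 μM (+)-butaclamol.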

Test [7] has as its target D(3) dopamine receptor (Homo sapiens, UniProt P35462). Briefly: Displacement of [3H]-N-methylspiperone from human D3 receptor expressed in HEK293 cell membranes measured after 60 mins by microbeta scintillation counting method. Further details: species or system Membrane. The essentials: as §1

The structures appear in SMILES notation.

Sodium-dependent dopamine transporter, sequence (P23977 whole entry): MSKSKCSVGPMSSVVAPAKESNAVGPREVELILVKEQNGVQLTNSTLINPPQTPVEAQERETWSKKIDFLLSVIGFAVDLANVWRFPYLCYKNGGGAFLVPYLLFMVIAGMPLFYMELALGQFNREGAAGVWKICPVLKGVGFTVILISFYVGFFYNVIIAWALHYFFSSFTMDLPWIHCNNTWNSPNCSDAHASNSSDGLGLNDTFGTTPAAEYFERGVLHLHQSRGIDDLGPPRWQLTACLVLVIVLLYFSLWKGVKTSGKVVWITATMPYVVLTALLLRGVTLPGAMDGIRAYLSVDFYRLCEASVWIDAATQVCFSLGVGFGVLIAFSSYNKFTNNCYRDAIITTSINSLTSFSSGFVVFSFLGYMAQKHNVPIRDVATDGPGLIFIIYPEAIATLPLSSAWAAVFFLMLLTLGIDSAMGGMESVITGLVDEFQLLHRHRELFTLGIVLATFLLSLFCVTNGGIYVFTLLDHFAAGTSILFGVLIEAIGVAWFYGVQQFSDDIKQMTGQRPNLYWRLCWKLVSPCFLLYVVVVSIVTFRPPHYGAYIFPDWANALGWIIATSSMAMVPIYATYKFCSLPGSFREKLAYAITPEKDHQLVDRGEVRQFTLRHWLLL
D(2) dopamine receptor, sequence (P14416 whole entry): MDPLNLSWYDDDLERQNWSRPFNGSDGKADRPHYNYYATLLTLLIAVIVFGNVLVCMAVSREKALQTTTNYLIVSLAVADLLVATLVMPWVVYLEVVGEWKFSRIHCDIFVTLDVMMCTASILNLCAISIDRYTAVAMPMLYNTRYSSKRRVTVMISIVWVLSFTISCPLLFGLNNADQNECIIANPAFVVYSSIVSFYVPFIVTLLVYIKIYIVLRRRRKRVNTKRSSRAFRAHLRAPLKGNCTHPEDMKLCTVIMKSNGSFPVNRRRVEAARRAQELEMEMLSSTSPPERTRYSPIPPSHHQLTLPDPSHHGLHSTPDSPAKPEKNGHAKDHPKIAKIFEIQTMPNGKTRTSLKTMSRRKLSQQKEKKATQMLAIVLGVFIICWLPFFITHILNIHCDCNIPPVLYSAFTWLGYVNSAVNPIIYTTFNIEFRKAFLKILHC
D(3) dopamine receptor, sequence (P35462 whole entry): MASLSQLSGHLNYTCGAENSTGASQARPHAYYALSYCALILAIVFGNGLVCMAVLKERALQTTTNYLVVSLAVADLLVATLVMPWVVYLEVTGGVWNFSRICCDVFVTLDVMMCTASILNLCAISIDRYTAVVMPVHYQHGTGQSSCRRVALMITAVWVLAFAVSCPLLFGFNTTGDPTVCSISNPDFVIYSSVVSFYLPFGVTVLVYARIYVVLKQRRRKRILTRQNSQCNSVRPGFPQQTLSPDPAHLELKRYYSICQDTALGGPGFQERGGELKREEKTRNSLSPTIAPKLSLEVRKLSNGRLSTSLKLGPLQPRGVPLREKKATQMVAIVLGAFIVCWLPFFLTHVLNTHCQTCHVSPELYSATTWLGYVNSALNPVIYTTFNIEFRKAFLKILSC

On to `O=C(c1ccccc1F)N1CCC(NCC[S+]([O-])C(c2ccc(F)cc2)c2ccc(F)cc2)CC1` (stereo not given), for which the Ki in test [1] is 604 nM; in test [3] it was 1310 nM; in test [4], 14200 nM. The Ratio Ki in test [2] came out at 2.16; in test [5], 23.5.

Compound `Fc1ccc(C(SCCNC2CCN(Cc3ccc(C(F)(F)F)cc3)CC2)c2ccc(F)cc2)cc1` gave a Ki in test [3] of 186 nM.

For the compound `O=C(c1ccccc1)N1CCC(NCC[S+]([O-])C(c2ccc(F)cc2)c2ccc(F)cc2)CC1` (stereo not given), the Ki in test [3] came out at 585 nM.

As for `CC(C)(C)CN1CCC(NCCSC(c2ccc(F)cc2)c2ccc(F)cc2)CC1`, the Ratio Ki amounted to 1.13 in test [2] and 3.39 in test [5]. For the same compound, the Ki in test [3] amounted to 315 nM.

Take `Fc1ccc(C(SCCN2CCC(NCc3ccc(C(F)(F)F)cc3)CC2)c2ccc(F)cc2)cc1`: the Ki in test [3] worked out at 162 nM.

Regarding `Fc1ccc(C(SCCNC2CCN(Cc3ccc(Cl)cc3)CC2)c2ccc(F)cc2)cc1`, the figures for the Ratio Ki in test [2] and in test [5] were 1.15 and 9.04, respectively. The inhibition constant (Ki) in test [3] amounted to 45.5 nM.

For `CC(O)CN1CCN(CCSC(c2ccc(F)cc2)c2ccc(F)cc2)CC1` (stereo not given), the inhibition constant Ki worked out at 37.8 nM in test [1], 2.24 nM in test [3] and 6800 nM in test [4].

On to `Fc1ccc(C(SCCNC2CCN(CCc3ccccc3)CC2)c2ccc(F)cc2)cc1`, for which the Ratio Ki in test [2] amounted to 1.83; in test [5] it was 4.57. The Ki in test [3] came to 57.7 nM.

Consider `CC(C)N(CCSC(c1ccc(F)cc1)c1ccc(F)cc1)C1CCN(C(=O)c2ccccc2F)CC1`, for which the Ki in test [1] came out at 1530 nM; in test [3] it was 126 nM; in test [4], 16300 nM. Moreover, the Ratio Ki stood at 0.08 in test [2] and 10.7 in test [5].

As for `CC(O)CN1[C@H](C)CN(CCSC(c2ccc(F)cc2)c2ccc(F)cc2)C[C@@H]1C` (stereo not given in full), the Ratio Ki in test [2] turned out to be 0.243; in test [5] it was 641. Moreover, the Ki was 11900 nM in test [6] and 1470 nM in test [7].

For `CC(C)(C)C(=O)N1CCC(NCC[S+]([O-])C(c2ccc(F)cc2)c2ccc(F)cc2)CC1` (stereo not given), the Ratio Ki is 1.1 in test [2] and 3.14 in test [5]. For the same compound, in test [3], the affinity, expressed as Ki, was 11200 nM.

Consider `Fc1ccc(C(SCCNC2CCN(CC3CC3)CC2)c2ccc(F)cc2)cc1`, for which the results for the Ratio Ki in test [2] and in test [5] were 0.66 and 3.93, respectively. The affinity in test [3] corresponds to a Ki of 269 nM.

Take `NC(=O)C[S+]([O-])C(c1ccc(F)cc1)c1ccc(F)cc1` (racemic): the Ki in test [1] was 4090 nM; in test [3], more than 100000 nM; in test [4] it was 48700 nM. For the same compound, the results for the Ratio Ki in test [2] and in test [5] were more than 24 and 11.9, respectively.

Turning to `[O-][S+](CCN1CCN(CC(O)Cc2ccccc2)CC1)C(c1ccc(F)cc1)c1ccc(F)cc1` (stereo not given), the Ki in test [1] stood at 2.6 nM; in test [3], 41.6 nM; in test [4], 12700 nM.

As to `O=C(c1cc2ccccc2[nH]1)N1CCC(NCCSC(c2ccc(F)cc2)c2ccc(F)cc2)CC1`, the Ki in test [1] came out at 177 nM; in test [3], 1130 nM.

Take `CN(CCSC(c1ccc(F)cc1)c1ccc(F)cc1)C1CCN(C(=O)c2ccc(F)cc2)CC1`: the Ki was 190 nM in test [1], 7.11 nM in test [3] and 2440 nM in test [4]. For the same compound, the Ratio Ki in test [2] stood at 0.04; in test [5], 12.8.

`Fc1ccc(C(SCCNC2CCN(Cc3cc4ccccc4[nH]3)CC2)c2ccc(F)cc2)cc1` gave a Ki in test [3] of 205 nM.

For `NC(=O)C[S@@+]([O-])C(c1ccc(F)cc1)c1ccc(F)cc1`, the Ki was 4830 nM in test [1], more than 100000 nM in test [3] and 38900 nM in test [4]. Moreover, the Ratio Ki is more than 21 in test [2] and 8.05 in test [5].

Consider `O=C(C1CC1)N1CCC(NCCSC(c2ccc(F)cc2)c2ccc(F)cc2)CC1`, for which the Ratio Ki is 0.26 in test [2] and 5.67 in test [5]. The affinity in test [3] corresponds to a Ki of 46.4 nM.

With `O=C(c1ccccc1F)N1CCC(NCCSC(c2ccc(F)cc2)c2ccc(F)cc2)CC1`, the Ki in test [1] amounted to 46.1 nM; in test [3], 3.57 nM; in test [4], 351 nM. The Ratio Ki in test [2] was found to be 0.08; in test [5], 7.61.

For `CN(CCSC(c1ccc(F)cc1)c1ccc(F)cc1)C1CCN(C(=O)c2ccccc2F)CC1`, the Ki in test [1] was determined as 222 nM; in test [3], 5.87 nM; in test [4], 992 nM. For the same compound, the values for the Ratio Ki in test [2] and in test [5] were 0.03 and 4.47, respectively.

With `CN(CC[S+]([O-])C(c1ccc(F)cc1)c1ccc(F)cc1)C1CCN(C(=O)c2ccccc2F)CC1` (stereo not given), the Ki turned out to be 7380 nM in test [1], 516 nM in test [3] and 251000 nM in test [4]. The values for the Ratio Ki in test [2] and in test [5] were 0.07 and 34, respectively.

As for `Fc1ccc(C(SCCN2CCC(NCc3ccc(Cl)cc3)CC2)c2ccc(F)cc2)cc1`, the Ratio Ki in test [2] was 0.72; in test [5], 4.59. In addition, the Ki in test [3] was found to be 62.4 nM.

For `Fc1ccc(CNC2CCN(CCSC(c3ccc(F)cc3)c3ccc(F)cc3)CC2)cc1`, the Ratio Ki in test [2] turned out to be 0.74; in test [5], 4.79. The same compound displayed a Ki in test [3] of 41.4 nM.

For the compound `Fc1ccc(C(SCCNC2CCN(Cc3cc4ccccc4o3)CC2)c2ccc(F)cc2)cc1`, the Ki in test [1] was 120 nM; in test [3], 205 nM; in test [4] it was 695 nM. The Ratio Ki in test [2] is 1.71; in test [5], 5.79.

On to `CC(C)(C)CN1CCC(NCC[S+]([O-])C(c2ccc(F)cc2)c2ccc(F)cc2)CC1` (stereo not given), for which the Ratio Ki in test [2] was found to be 1.26; in test [5], 16.2. This compound also registered a Ki in test [3] of 542 nM.

`Fc1ccc(C(SCCNC2CCN(Cc3ccccc3)CC2)c2ccc(F)cc2)cc1`: the Ratio Ki stood at 0.12 in test [2] and 12.4 in test [5]. The same compound gave a Ki in test [3] of 3.81 nM.

For the compound `Fc1ccc(C(SCCN2CCC(NCc3ccccc3)CC2)c2ccc(F)cc2)cc1`, the Ratio Ki in test [2] turned out to be 0.56; in test [5] it was 3.06. In test [3], this compound came in with a Ki of 60.9 nM.

On to `NC(=O)C[S@+]([O-])C(c1ccc(F)cc1)c1ccc(F)cc1`, for which the figures for the Ki in test [1], in test [3] and in test [4] were 2970 nM, more than 100000 nM and 15000 nM, respectively. Further, the Ratio Ki is more than 34 in test [2] and 5.05 in test [5].

The compound `O=C(c1cc2ccccc2o1)N1CCC(NCCSC(c2ccc(F)cc2)c2ccc(F)cc2)CC1` gave a Ki in test [3] of 304 nM.

Take `O=C(c1ccc(F)cc1F)N1CCC(NCC[S+]([O-])C(c2ccc(F)cc2)c2ccc(F)cc2)CC1` (stereo not given): the Ki in test [1] amounted to 564 nM; in test [3], 171 nM; in test [4], 4610 nM. In addition, the values for the Ratio Ki in test [2] and in test [5] were 0.3 and 8.17, respectively.
